This sample holds only a part of the variants without activity. Some results are limits rather than exact numbers.

To fix the notation:
B1: tRNA (parent)
chain: GUUCCGUUGGCGUAAUGGUAACGCGUCUCCCUCCUAAGGAGAAGACUGCGGGUUCGAGUCCCGUACGGAACG

This data set covers variants of B1. The data set can be described thus: yeast fitness relative to wild type (ratio to wild type); higher = fitter; tRNA-Arg(CCU), competitive growth, 37 C, YPD. In short, it runs like this: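 Gene amplicons from the start population and from each of six end populations were read by 100-nucleotide paired-end sequencing. Those end populations came from pooled Saccharomyces cerevisiae strains carrying tRNA-Arg(CCU) gene variants at the native locus, competed in YPD at 37°C for 24 hours. Fitness relative to wild type was worked out from changes in genotype frequencies. Genotypes needed ≥ 100 starting reads, and estimates < 0.5 were set to 0.5.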
As to A20C C31U A40G G52C C62A A65G, the yeast fitness is at most 0.5.
To C4A A14U C34U belongs 0.763; to U3A C22G C29U A65C, at most 0.5.
To U3C U7A G44C C61U C62U G63C U64A C66U A69G belongs at most 0.5; to G10C U54G, at most 0.5.
With C11A U16C G18C A45C U59A the figure was at most 0.5; with C27G C55G, at most 0.5; with U2G A14C A57U A69U, at most 0.5.
As for G18C G56C C62U, the yeast fitness was at most 0.5.
With U35A A36U A45C the figure was 0.531.
With U16C C22U G63A the figure was 0.545; with C4G C49U G52A, 0.55; with G6A G9U C11U A70C, 0.533.
With U8C A45C G56A the figure was 0.798; with C4A C5G G51A C60U G67A, at most 0.5.
With C31U A45G, the yeast fitness was 0.932.
With U35C G38A the figure was 0.891; with U7C U16G A20G U26C C49G, at most 0.5; with C4A G38A C55G, at most 0.5.
To U3A A15G U35C G52A G58C C66U belongs at most 0.5; to A42G G52A, 0.648.
To C5U A15U C29U C31U C34U belongs 0.519.
C5G U47A G68C: the yeast fitness came out at 0.565.
With C4U C5U G18A G25A C33U G48A G52A A65C G68A the figure was at most 0.5.
As for A21G A40G C61U, the yeast fitness was determined as 0.654.
With C11G A20U C30G C49G U53G the figure was 0.571.
With U7G C27U C33U the figure was at most 0.5; with U2C C4G G9A C24U A45C, at most 0.5; with C22U A37U G50C C66U, 0.697.
To U35A C62A belongs at most 0.5.
On to A42U A45U C49G, for which the yeast fitness amounted to 0.526.
With G41A C60G C62A A65G the figure was at most 0.5.
To C34G G41C C60A belongs 0.607; to C5A G25C A57C G67A A69U, 0.525; to A21G G23A C27G C61U A69C, at most 0.5.
To C11G C34U G44C G50C C66U belongs at most 0.5; to C4A G17C A21U C33G, 0.517.
Take U28C G44C: the yeast fitness turned out to be 0.935.
With A36U C49G the figure was 0.607.
With C4G G18C A65U the figure was at most 0.5; with C4U G10A G12A, 0.653.
To C5A U8C G38A C62G belongs 0.643; to C5U A42G C49U A65C, at most 0.5.
Take C24G U32A A42C A65U: the yeast fitness was at most 0.5.
As for G17C C33U G56A A69U, the yeast fitness is at most 0.5.
With C11G C29G C31G the figure was at most 0.5.
To A15C A37G A57C A69C belongs 0.794; to U7A A20G G23A U26G, 0.548; to G10A U16A G17A U32A A42U G48C, at most 0.5.
Consider G17C G38A, for which the yeast fitness came out at 0.599.
With C49G U59A the figure was 0.785.
To C24U A45U belongs 0.919.
With U2C G67A A70U the figure was 0.67.
For U7C A20G C30A, the yeast fitness was at most 0.5.
For the variant U28A C29G C31U U54C, the yeast fitness is at most 0.5.
To A36G A69U belongs 1.02; to A21C A45U, 0.631; to C11G C27U U32A G52A C60U A70C, at most 0.5.
On to A21U C30G C34U G52A A65C A69U, for which the yeast fitness was at most 0.5.
With C4U U7A U8A A40U C61U the figure was at most 0.5; with C34G G38C G68C, 0.582.
To G9C G12A C61G belongs at most 0.5; to C30U A37G G39A, 0.552; to C24G A42C G68A, at most 0.5.
To U2C A37U U53A G63A belongs at most 0.5; to A14G C30U A42G A57U, at most 0.5; to U3A C4U U7A C24U A42U G58A C62U G63A, at most 0.5.
As to A14G U26G G52C C60A, the yeast fitness was 0.616.
On to C22G A37C A45U G67A, for which the yeast fitness was 0.581.
U7G C24G: the yeast fitness is 0.619.
With A43U C46U A69U the figure was 0.807.
To A14C U16C A37G A40U G51C A69C belongs at most 0.5.
Take U28G U35G A45U: the yeast fitness was at most 0.5.
As to A20G C29U U47G C49U, the yeast fitness was at most 0.5.
With A14C A20U the figure was 0.641.
Turning to U16G U35A G51C C61U, the yeast fitness is at most 0.5.
With G6C A43U G50A A70U, the yeast fitness was at most 0.5.
To U3A C11G A14C C24G C31A belongs at most 0.5.
For the variant C30A C31U A45C C55G, the yeast fitness was found to be 0.522.
With C55A A69U the figure was 0.694.
To C46A C61A belongs 0.758.
With A14G C31U A42U A69U the figure was 0.544; with U16C C33U C60U G67C, at most 0.5.
Take U7A G9C G17C G48A: the yeast fitness was 0.525.
To C5U A65C G67C belongs 0.566; to A15U C24G G56A, at most 0.5; to A21G A43U C61A, at most 0.5.
With U8C C33G A43C the figure was at most 0.5; with A14U A20C C31U A37G, at most 0.5.
With C4G G9A G18C C31U U47G the figure was at most 0.5; with G10C A14U G25A C27U U53C A70G, 0.536; with C5U A43G A45G, 0.669.
As for A14U U16A C22U C24A, the yeast fitness was at most 0.5.
To G17C U19C C27U A65C belongs 0.641; to C24U U26A G68A, 0.604; to U28A U32A C55G, at most 0.5.
For C22G C27G C33U G41A, the yeast fitness worked out at 0.631.
With U28C A69U the figure was 0.893; with C5U C34A G63A, at most 0.5; with C5G U26C C30U C49U A69U, at most 0.5.
For C22U A40G C61U U64G A69U, the yeast fitness is at most 0.5.
To C4U C5G G48C belongs 0.655.
With G17A A20U C24U U53A the figure was at most 0.5; with G10A U35A G56A A65G C66U, at most 0.5; with U28C C33G G38A A57G, at most 0.5.
Regarding G17A C24G C27G, the yeast fitness was determined as 0.57.
For the variant C11U A14U C34U A57G, the yeast fitness is at most 0.5.
With U16G A21U C46G the figure was at most 0.5.
With A14G C31U C55A G67A A70G the figure was at most 0.5; with C5G C29G C34U, at most 0.5; with C5U A42U A43G, 0.63.
To C4U C30G belongs 0.801.
Turning to U3C C29U C60G, the yeast fitness turned out to be 0.568.
As to C11A U59C C60A U64A, the yeast fitness was at most 0.5.
To U8C G17C A42G C61A belongs at most 0.5; to U28A C49U C55G, at most 0.5.
To C5A G10A C49A belongs at most 0.5; to C4G G12A C49U C60A C61A, at most 0.5.
With C5U U16C C24U A42C A57U the figure was at most 0.5.
Regarding C11G C27A G38A A65C, the yeast fitness is 0.557.
With C22G C34A A40C A45U the figure was 0.665; with C5U C22G U26G A42C G51A, 0.537.
With U2C C24G C49U the figure was at most 0.5; with U2C C31G C62A, 0.532; with C4A G6A A14G A65G, at most 0.5.
For U2A U3G G18A A20C C49U C55U, the yeast fitness is at most 0.5.
With C4U U13A A14U U32A G58C the figure was at most 0.5; with G18A C34G U54C, at most 0.5.
With G9A G10C U19A the figure was at most 0.5.
To C24U C29U C30A belongs 0.706.
For the variant U3C C60A, the yeast fitness came out at 0.619.
Take A15U C22G G52C A65C: the yeast fitness is at most 0.5.
To C4U G18C G51A C66A belongs at most 0.5; to C5U C30G G51C G56U, at most 0.5; to C24U C34G G51A, 0.663.
To G9A C22U A43G U64A belongs at most 0.5.
In the case of G48A G58C C66U, the yeast fitness was found to be 0.714.
To C24A C33A G51C C62U belongs at most 0.5; to U3C G23C C27G C61G, 0.539; to U3A C34A C60U, at most 0.5.
Consider C4G C5U C11A C46A U47A U53A, for which the yeast fitness was determined as 0.566.
With C5A G23C the figure was 0.723.
To A14C C29U G52A C55G belongs at most 0.5; to U16G U54C C60A, at most 0.5.
To G10C A15U A37U A45C G52C belongs 0.606; to C34G A42U G68C, at most 0.5.
Regarding U7A G12A C34G C62U G68C, the yeast fitness is at most 0.5.
To A14G U19C U35C A40G belongs at most 0.5; to U8A A36G G44A, 0.527.
To U3C A40U G58A A69C belongs 0.656; to A14G A42C A43U U59A C62G A65U, at most 0.5.
With U7G A15G U19C A21G G41A C55A the figure was 0.575; with A20U A36C A43U, 0.641; with U19A A65C C66G, at most 0.5.
As to C4G A40U C62A, the yeast fitness came out at 0.638.
With U13A C22U G51A C62G G63C C66G A69U the figure was at most 0.5.
With A15C A20G C62U U64G the figure was at most 0.5; with A20G G63A, 0.903.
To C22G G56A belongs 1.07; to U2A G17C C46G C66A A70C, 0.605; to U7G C30U, 0.895.
Consider U32C A36C G52C C66U, for which the yeast fitness was at most 0.5.
To U13C A21G belongs 1.09; to G25A A45G G50C A69C, 0.526.
Take A21U C22U U32A C49G: the yeast fitness was at most 0.5.
With G23A C29U the figure was 0.923.
With C11A A43U C46U U47G A70U the figure was at most 0.5.

For the origin of these results see the RNAGym collection of RNA variant scans (doi:10.1126/science.aae0568).
